Results from different studies.
Compare with care: the assays were run in different laboratories.
LRRK2 G2019S: Leucine-rich repeat serine/threonine-protein kinase 2 (LRRK2, Homo sapiens, UniProt Q5S007, G2019S)
LRRK2: Leucine-rich repeat serine/threonine-protein kinase 2 (LRRK2, Homo sapiens, UniProt Q5S007)

Cn1cncc1[C@@](O)(COc1ccc(C#N)cc1-c1ccc(OC(F)(F)F)cc1)c1ccc(C#N)cc1 — remaining binding (LRRK2 G2019S; cell-free assay; competition with immobilised ligand; 1 µM): 91%
Nc1ncc(-c2nc(N3CCOCC3)nc(N3CCOCC3)n2)c(C(F)F)n1 — remaining binding (LRRK2 G2019S; binding; competition with immobilised ligand; 10 µM): 91%
CC(C)(C)c1cc(C=C(C#N)C#N)cc(Br)c1O — remaining activity (LRRK2; enzyme activity; inhibitor; 0.5 µM): 109%
Cc1nn(C)cc1-c1nc2c(N3CCN(Cc4ccc(Cl)cc4)CC3)c(Cl)cnc2[nH]1 — remaining binding (LRRK2 G2019S; binding; competition with immobilised ligand; 1 µM): 85%
COc1ncccc1-c1cnn2ccc(N3CCN(C(=O)OC(C)C)CC3)nc12 — remaining binding (LRRK2; binding; competition with immobilised ligand; 1 µM): 87%
Cn1cc(-c2cccc(N3CCc4c(sc5c4CC(C)(C)C5)C3=O)c2CO)cc(Nc2ccncn2)c1=O — inhibition (LRRK2; enzyme activity; inhibitor; 1 µM): -1%
N#CC1(c2ccccn2)CCN(Cc2cc(C(=O)O)c(=O)n3ccccc23)CC1 — remaining binding (LRRK2 G2019S; cell-free assay; competition with immobilised ligand; 1 µM): 100%
O=c1[nH]c2ccccc2n1C1CCN(Cc2ccc(-c3[nH]c4cc5ncnc5cc4nc3-c3ccccc3)cc2)CC1 — remaining signal (LRRK2; cell-free assay; 0.5 µM): 103%
C#Cc1n[nH]c2c(-c3cn(C(C)c4ccccn4)c(=O)[nH]c3=O)cc(F)cc12 (stereo not drawn) — inhibition (LRRK2; enzyme activity; inhibitor; 1 µM): -0.2%
